The values below come from ChEMBL document CHEMBL4610117 (J Med Chem, 2020).

Where only a bound is given, the exact number is not on record here.

The nature of data set [1]: Oral bioavailability in Beagle dog at 0.6 to 1 mg/kg by LC-MS/MS analysis. Particulars: in vivo. The data set is classed as ADME, organism-based, Canis lupus familiaris.
Data set [2] is described as follows: Clearance in human hepatocytes at 1 uM measured after 2 to 90 mins by LC-MS/MS analysis. The data set is classed as ADME, cell-based, Hepatocyte.
A short description of data set [3]: Volume of distribution at steady state in NMRI mouse at 0.3 to 0.5 mg/kg, iv administered as bolus dose by LC-MS/MS analysis. The data set is classed as ADME, organism-based. The following applies: in vivo.
A short description of data set [4]: Volume of distribution at steady state in Beagle dog at 0.3 to 0.5 mg/kg, iv administered as bolus dose by LC-MS/MS analysis. The data set is classed as ADME, organism-based, Canis lupus familiaris. The following applies: in vivo, read-out: Vdss.
A short description of data set [5]: Protein binding in rat plasma assessed as unbound fraction at 3 uM measured after 7 hrs by LC-MS/MS analysis. The data set is classed as ADME, cell-free.
The nature of data set [6]: Apparent half life in Wistar rat at 0.3 to 0.5 mg/kg, iv administered as bolus dose by LC-MS/MS analysis. The data set is classed as ADME, organism-based. Particulars: in vivo, read-out: t1/2(app) (converted).
A short description of data set [7]: Toxicity in NOD/SCID mouse xenografted with human CR5038 cells assessed as body weight loss at 20 mg/kg, po qd dosed every 2 days followed by 5 days interval measured on day 11 to 14 and 28 to 31 in presence of carboplatin relative to control. The following applies: in vivo. The data set is classed as organism-based. (In xenograft studies the graft and the host belong to different species.)

A short description of data set [8]: Apparent half life in NMRI mouse at 0.3 to 0.5 mg/kg, iv administered as bolus dose by LC-MS/MS analysis. The data set is classed as ADME, organism-based. Particulars: in vivo.
The next data set relates to SUM149PT. Put plainly: Antitumor activity against human SUM149 cells xenografted in nude mouse assessed as tumor growth at 20 mg/kg, po bid dosed every 3 days followed by 4 days interval in presence of olaparib relative to control. The data set is classed as functional. An outline of the steps:
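SUM149 human TNBC xenograft in nude mice, n = 10/group. Oral 20 mg/kg b.i.d., 3 days on/4 days off, combined with olaparib 50 mg/kg q.d. i.p. T/C ratio versus vehicle and the monotherapies; body weight loss was monitored.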

The nature of data set [9]: Clearance in rat liver microsomes at 1 uM measured after 2 to 60 mins in presence of NADP by LC-MS/MS analysis. The data set is classed as ADME, Microsome. On the technique in general: Microsomes from liver hold many membrane-bound enzymes, among them those of drug oxidation.
Data set [10] concerns the target DNA-dependent protein kinase catalytic subunit (Homo sapiens, UniProt P78527). Briefly: Inhibition of DNA-PK (unknown origin).
Data set [11] deals with Serine/threonine-protein kinase mTOR (Homo sapiens, UniProt P42345). Briefly: Binding affinity to wild-type human partial length mTOR (L1382 to W2549 residues) expressed in mammalian expression system by Kinomescan method.
The nature of data set [12]: Toxicity in NOD/SCID mouse xenografted with human CR5038 cells assessed as body weight loss at 20 mg/kg, po qd dosed every 2 days followed by 5 days for 2 weeks and subsequent dosing at 10 mg/kg interval measured on day 11 to 14 and 28 to 31 in presence of carboplatin relative to control. The data set is classed as organism-based. Particulars: in vivo.
A short description of data set [13]: Clearance in Wistar rat at 0.3 to 0.5 mg/kg, iv administered as bolus dose by LC-MS/MS analysis. The data set is classed as ADME, organism-based. The following applies: in vivo.
Data set [14] is described as follows: Antitumor activity against human CR5038 cells xenografted in NOD/SCID mouse assessed as tumor growth at 20 mg/kg, po qd dosed every 2 days followed by 5 days interval for 2 weeks and subsequent dosing at 10 mg/kg in presence of carboplatin relative to control. The data set is classed as functional. A digest of the protocol:
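CR5038 human CRC PDX in NOD/SCID mice, n = 10/group. Oral dosing q.d. at 20 mg/kg, reduced to 10 mg/kg from day 14, 2 days on/5 days off. Combined with carboplatin 40 mg/kg i.p. once weekly (1 day on/6 days off). T/C ratio reported versus vehicle and the monotherapies; body weight was monitored.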

Data set [15] can be described thus: Clearance in NMRI mouse at 0.3 to 0.5 mg/kg, iv administered as bolus dose by LC-MS/MS analysis. The data set is classed as ADME, organism-based. Particulars: in vivo.
Data set [16] can be described thus: Volume of distribution at steady state in Wistar rat at 0.3 to 0.5 mg/kg, iv administered as bolus dose by LC-MS/MS analysis. The data set is classed as ADME, organism-based. The following applies: in vivo, read-out: Vdss.

Chain of DNA-dependent protein kinase catalytic subunit (P78527 whole entry, the tested form may be a part): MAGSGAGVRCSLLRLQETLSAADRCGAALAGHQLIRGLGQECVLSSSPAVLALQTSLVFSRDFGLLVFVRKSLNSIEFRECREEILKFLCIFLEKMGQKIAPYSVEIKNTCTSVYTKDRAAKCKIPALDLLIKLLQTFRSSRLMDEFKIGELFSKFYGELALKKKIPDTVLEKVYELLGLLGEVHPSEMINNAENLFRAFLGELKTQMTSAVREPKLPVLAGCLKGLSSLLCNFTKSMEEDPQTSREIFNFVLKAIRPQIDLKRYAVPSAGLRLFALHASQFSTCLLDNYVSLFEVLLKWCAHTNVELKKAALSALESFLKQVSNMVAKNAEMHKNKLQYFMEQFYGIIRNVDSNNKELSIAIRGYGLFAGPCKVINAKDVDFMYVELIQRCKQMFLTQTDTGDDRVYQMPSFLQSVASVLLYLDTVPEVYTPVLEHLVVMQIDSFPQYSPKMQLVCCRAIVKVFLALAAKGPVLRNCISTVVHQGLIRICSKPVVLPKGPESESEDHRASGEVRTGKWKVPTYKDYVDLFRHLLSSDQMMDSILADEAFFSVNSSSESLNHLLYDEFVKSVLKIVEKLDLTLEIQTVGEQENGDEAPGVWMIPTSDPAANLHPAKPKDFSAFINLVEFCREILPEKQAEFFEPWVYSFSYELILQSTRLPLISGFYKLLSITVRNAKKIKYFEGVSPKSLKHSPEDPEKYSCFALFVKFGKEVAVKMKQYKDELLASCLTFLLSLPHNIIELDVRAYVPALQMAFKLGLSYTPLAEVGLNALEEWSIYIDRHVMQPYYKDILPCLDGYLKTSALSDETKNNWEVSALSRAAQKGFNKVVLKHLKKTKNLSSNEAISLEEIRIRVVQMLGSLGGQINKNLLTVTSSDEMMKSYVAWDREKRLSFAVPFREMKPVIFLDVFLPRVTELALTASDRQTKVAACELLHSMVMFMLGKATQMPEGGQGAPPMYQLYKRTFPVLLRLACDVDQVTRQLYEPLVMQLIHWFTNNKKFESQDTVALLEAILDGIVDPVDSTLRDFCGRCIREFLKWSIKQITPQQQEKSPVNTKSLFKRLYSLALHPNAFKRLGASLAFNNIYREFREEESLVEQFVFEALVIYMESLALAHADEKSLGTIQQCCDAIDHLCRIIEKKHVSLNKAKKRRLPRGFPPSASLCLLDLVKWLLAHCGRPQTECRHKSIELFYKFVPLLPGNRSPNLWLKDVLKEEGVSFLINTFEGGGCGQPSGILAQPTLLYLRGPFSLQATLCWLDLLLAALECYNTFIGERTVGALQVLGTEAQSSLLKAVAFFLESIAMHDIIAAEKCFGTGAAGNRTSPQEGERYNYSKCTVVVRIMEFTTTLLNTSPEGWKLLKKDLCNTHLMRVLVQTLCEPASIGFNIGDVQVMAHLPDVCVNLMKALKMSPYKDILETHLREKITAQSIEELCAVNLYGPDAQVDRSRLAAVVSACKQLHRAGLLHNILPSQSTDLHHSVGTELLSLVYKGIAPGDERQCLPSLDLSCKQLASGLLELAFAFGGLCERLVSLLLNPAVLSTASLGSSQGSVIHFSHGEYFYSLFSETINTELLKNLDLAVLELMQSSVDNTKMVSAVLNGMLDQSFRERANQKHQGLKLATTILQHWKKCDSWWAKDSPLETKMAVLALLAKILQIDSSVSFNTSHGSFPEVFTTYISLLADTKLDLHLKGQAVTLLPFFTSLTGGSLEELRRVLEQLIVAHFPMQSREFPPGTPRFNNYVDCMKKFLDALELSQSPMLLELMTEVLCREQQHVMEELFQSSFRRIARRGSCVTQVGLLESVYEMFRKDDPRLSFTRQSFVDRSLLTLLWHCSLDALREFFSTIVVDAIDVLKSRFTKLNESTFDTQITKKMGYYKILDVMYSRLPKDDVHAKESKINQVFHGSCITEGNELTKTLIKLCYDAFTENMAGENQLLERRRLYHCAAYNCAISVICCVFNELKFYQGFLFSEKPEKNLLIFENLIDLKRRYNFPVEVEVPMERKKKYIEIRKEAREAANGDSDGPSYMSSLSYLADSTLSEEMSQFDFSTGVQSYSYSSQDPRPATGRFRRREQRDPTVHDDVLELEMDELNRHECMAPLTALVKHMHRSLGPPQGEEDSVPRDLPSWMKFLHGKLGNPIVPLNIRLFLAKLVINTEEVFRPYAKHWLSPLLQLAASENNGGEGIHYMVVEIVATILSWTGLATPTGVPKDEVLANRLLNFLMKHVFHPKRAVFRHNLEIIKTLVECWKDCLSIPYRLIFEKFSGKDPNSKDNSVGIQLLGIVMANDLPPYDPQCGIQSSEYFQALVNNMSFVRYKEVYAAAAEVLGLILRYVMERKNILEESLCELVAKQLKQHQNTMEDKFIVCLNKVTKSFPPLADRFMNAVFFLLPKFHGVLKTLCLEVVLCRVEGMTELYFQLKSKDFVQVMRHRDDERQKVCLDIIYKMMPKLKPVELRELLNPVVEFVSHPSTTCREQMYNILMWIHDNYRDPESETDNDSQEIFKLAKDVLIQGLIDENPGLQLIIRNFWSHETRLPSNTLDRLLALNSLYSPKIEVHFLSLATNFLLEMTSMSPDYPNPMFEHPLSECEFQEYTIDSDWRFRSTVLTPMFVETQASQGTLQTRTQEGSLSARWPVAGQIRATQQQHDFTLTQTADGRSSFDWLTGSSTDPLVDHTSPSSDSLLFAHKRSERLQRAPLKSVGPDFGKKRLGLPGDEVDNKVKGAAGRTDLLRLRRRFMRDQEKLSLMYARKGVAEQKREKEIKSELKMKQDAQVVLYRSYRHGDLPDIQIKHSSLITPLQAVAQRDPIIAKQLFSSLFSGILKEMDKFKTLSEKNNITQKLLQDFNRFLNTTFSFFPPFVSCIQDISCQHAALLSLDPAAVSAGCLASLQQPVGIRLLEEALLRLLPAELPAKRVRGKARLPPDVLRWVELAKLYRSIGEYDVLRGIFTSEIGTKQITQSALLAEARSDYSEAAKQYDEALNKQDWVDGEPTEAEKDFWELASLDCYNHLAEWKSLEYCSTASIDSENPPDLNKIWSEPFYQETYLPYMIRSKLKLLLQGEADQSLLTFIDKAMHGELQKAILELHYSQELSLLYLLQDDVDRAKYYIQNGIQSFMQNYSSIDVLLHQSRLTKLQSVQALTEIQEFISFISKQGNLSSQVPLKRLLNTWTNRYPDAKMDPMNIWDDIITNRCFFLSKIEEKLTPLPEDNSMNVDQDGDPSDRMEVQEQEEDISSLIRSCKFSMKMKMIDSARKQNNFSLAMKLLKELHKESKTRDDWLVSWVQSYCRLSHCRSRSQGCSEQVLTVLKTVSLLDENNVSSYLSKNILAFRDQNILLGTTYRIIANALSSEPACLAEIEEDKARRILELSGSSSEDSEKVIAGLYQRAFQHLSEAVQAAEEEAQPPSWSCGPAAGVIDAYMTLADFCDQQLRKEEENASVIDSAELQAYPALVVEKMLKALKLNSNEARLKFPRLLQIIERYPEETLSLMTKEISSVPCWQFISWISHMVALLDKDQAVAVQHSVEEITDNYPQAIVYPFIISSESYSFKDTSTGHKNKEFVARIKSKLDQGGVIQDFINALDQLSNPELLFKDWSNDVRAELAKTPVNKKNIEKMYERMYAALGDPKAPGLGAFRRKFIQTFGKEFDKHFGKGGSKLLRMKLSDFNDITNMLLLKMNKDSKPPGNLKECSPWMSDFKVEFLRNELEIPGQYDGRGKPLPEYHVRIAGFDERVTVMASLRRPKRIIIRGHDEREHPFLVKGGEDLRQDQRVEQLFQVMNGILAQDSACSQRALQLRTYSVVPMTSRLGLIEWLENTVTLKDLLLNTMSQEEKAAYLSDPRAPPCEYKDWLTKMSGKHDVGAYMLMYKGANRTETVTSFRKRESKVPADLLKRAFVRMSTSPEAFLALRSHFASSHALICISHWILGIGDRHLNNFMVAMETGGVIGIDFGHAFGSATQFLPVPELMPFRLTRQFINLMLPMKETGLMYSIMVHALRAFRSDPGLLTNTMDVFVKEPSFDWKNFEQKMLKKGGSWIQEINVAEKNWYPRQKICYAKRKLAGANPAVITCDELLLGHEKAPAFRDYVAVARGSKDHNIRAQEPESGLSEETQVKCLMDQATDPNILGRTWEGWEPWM

The term bioavailability denotes dose-corrected exposure relative to a reference, in per cent. Higher therefore signals good availability. A word on the Vdss: it is a proportionality between amount in the body and measured concentration, not a real space. Read a high Vdss as wide distribution into tissue. One may read the fraction unbound as the share of the substance not bound to proteins or other matrix. For orientation: IC50 means the concentration that gives 50% inhibition. One may read the Kd as the constant that tells how readily two partners part at equilibrium. As a reminder, the clearance is the rate of elimination divided by the concentration. High values mean a high capacity for elimination, low ones a low capacity for elimination. `C[C@@H]1COCCN1c1cc(-c2ccnn2C)c2ccnc(-c3ccn[nH]3)c2n1` [ELIMUSERTIB] had a bioavailability in data set [1] of 51%. The CLH turned out to be 6.83 mL/min/kg in data set [2] and 8.67 mL/min/kg in [9]. Also, the distribution volume (Vdss) in data set [3] amounted to 8.8 L/kg. Besides, the Vd in data set [4] is 1 L/kg; in data set [16] it was 1.7 L/kg. Also, the fraction unbound at 7 h, 3 µM in data set [5] is 0.17. Besides, in data set [6], the half-life was 1.3 h. The Activity was 11 to 15% in data set [7] and < 10% in [12]. Moreover, the “t1/2(app)” value in data set [8] is 0.17 h. The T/C in the data set with SUM149PT is listed as -0.06; in data set [14], 0.34. In data set [10], this molecule registered a concentration for half-maximal inhibition (IC50) of 332 nM. In addition, binding in data set [11] was put at a Kd of 24 nM. Moreover, the clearance in data set [13] is 20 mL/min/kg. In addition, in data set [15], the CL worked out at 58.3 mL/min/kg.
